Results from different studies.
Compare with care: the assays were run in different laboratories. pIC50: −log10 of the molar value.
Target: Prostaglandin G/H synthase 2 (PTGS2, Homo sapiens, UniProt P35354)
Read-out: enzyme activity
Mode: inhibitor
One construct used (P35354 18-604): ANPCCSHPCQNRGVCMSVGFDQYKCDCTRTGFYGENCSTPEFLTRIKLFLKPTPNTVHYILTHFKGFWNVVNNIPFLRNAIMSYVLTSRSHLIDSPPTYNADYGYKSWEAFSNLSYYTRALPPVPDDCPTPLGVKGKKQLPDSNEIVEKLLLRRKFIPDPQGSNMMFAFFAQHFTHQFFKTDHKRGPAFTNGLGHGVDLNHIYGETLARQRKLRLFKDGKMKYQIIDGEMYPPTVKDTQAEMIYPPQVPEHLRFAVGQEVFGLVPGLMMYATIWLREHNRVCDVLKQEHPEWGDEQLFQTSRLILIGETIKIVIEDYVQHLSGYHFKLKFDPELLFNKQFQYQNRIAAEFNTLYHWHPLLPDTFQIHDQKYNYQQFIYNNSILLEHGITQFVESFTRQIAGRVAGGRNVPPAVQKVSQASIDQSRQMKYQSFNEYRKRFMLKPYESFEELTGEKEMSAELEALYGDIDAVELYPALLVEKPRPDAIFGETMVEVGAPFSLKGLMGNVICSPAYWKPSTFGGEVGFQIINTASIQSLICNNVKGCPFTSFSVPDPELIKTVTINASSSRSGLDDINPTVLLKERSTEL

SMILES | test | pIC50
Cc1cccc2nc(-c3ccc(S(C)(=O)=O)cc3)c(Nc3ccccc3)n12 | – | 7.15
O=C(O)c1ccc(O)cc1 | absorbance | 4.71
CCn1c(-c2nc3cc(C(=O)N4CCC[C@@H](N)C4)cc(OC)c3n2C)cc2cccnc21 | – | < 4.00
Cc1ccc(Nc2c(-c3ccc(S(C)(=O)=O)cc3)nc3c(C)cccn23)cc1 | – | 7.15
O=c1oc2c(O)c(O)cc3c(=O)oc4c(O)c(O)cc1c4c23 | – | 5.34
CS(=O)(=O)c1ccc(-n2cc(/C=N/N=c3\[nH]c(-c4ccc([N+](=O)[O-])cc4)cs3)c(-c3ccc(Br)cc3)n2)cc1 | – | 4.94
Cc1ccc(-c2nc3ccccc3s2)c(-c2ccc(S(C)(=O)=O)cc2)c1 | absorbance | 6.64
COc1ccc(-c2nn(-c3ccc(S(C)(=O)=O)cc3)cc2/C=N/N=c2\[nH]c(-c3ccc(Br)cc3)cs2)cc1 | – | 4.73
Cc1ccn2c(Nc3ccc(F)cc3)c(-c3ccc(S(C)(=O)=O)cc3)nc2c1 | – | 7.10
CC1=NN(c2cccc(Cl)c2)C(=O)/C1=C\c1cn(-c2nc(Cl)nc(N3CCOCC3)n2)c2ccccc12 | – | 7.00
O=C(O)c1cc(O)c(O)c(O)c1 | – | 5.09
CS(=O)(=O)c1ccc(-c2ncc(Cl)cc2-c2nc3ccccc3s2)cc1 | absorbance | 6.64
Cc1ccc(-c2nn(-c3ccc(S(C)(=O)=O)cc3)cc2/C=N\N=c2/[nH]c(-c3ccc([N+](=O)[O-])cc3)cs2)cc1 | – | 4.95
COc1ccc(Nc2c(-c3ccc(S(C)(=O)=O)cc3)nc3cc(C)ccn23)cc1 | – | 7.00
CC(=O)c1cccc(N=Nc2c(C(=O)O)cc(O)c(O)c2O)c1 | – | 5.26
O=c1cc(-c2ccc(O)c(O)c2)oc2cc(O)cc(O)c12 | – | 5.64
Cc1cccn2c(Nc3ccc(F)cc3)c(-c3ccc(S(C)(=O)=O)cc3)nc12 | – | 7.15

SMILES | test | pIC50
O=C(O)/C=C/c1ccc(O)cc1 | – | < 4.00
COC(=O)c1ccc(O)cc1 | absorbance | 4.01
O=Cc1cn(-c2nc(N3CCCCC3)nc(N3CCCCC3)n2)c2ccccc12 | – | 5.15
COc1ccc(Nc2c(-c3ccc(S(C)(=O)=O)cc3)nc3cccc(C)n23)cc1 | – | 7.05
O=Cc1cn(-c2nc(N3CCCC3)nc(N3CCOCC3)n2)c2ccccc12 | – | 5.70
COC(=O)c1cc(O)c(O)c(O)c1 | – | 4.75
CC1=NN(c2cccc(Cl)c2)C(=O)/C1=C\c1cn(-c2nc(N3CCCCC3)nc(N3CCCCC3)n2)c2ccccc12 | – | 7.00
Cc1ccc(-c2nc3ccccc3s2)c(-c2ccc(S(N)(=O)=O)cc2)c1 | absorbance | 6.60
O=C1/C(=C\c2cn(-c3nc(N4CCCC4)nc(N4CCOCC4)n3)c3ccccc23)c2ccccc2N1c1c(Cl)cccc1Cl | – | 5.40
CC(C)Cc1ccc(-c2nn(-c3ccc(S(C)(=O)=O)cc3)cc2/C=N/N=c2\[nH]c(-c3ccc([N+](=O)[O-])cc3)cs2)cc1 | – | 6.09
O=C1Nc2ccccc2/C1=C/c1cn(-c2nc(N3CCCCC3)nc(N3CCOCC3)n2)c2ccccc12 | – | 7.10
CS(=O)(=O)c1ccc(-n2cc(/C=N/N=c3\[nH]c(-c4ccc([N+](=O)[O-])cc4)cs3)c(-c3ccc([N+](=O)[O-])cc3)n2)cc1 | – | 4.81
O=Cc1cn(-c2nc(N3CCOCC3)nc(N3CCOCC3)n2)c2ccccc12 | – | 7.52
Cc1ccc(Nc2c(-c3ccc(S(C)(=O)=O)cc3)nc3cc(C)ccn23)cc1 | – | 7.15
CC1=NN(c2cccc(Cl)c2)C(=O)/C1=C\c1cn(-c2nc(N3CCCC3)nc(N3CCOCC3)n2)c2ccccc12 | – | 6.00
Cc1ccc(Nc2c(-c3ccc(S(C)(=O)=O)cc3)nc3ccccn23)cc1 | – | 7.00
